What all share (format): functional
Assay [1] concerns Pseudomonas aeruginosa. As to the kind of experiment: Antibacterial activity against Pseudomonas aeruginosa assessed as growth inhibition measured at 50 ug/ml after 24 hrs by broth microdilution method.
Assay [2] has as its system Staphylococcus aureus. As to the kind of experiment: Antibacterial activity against Staphylococcus aureus assessed as growth inhibition measured at 50 ug/ml after 24 hrs by broth microdilution method. For orientation: In broth dilution the organism is exposed to a series of concentrations in liquid medium.
The subject of assay [3] is Acinetobacter baumannii. As to the kind of experiment: Antibacterial activity against Acinetobacter baumannii assessed as growth inhibition measured at 50 ug/ml after 24 hrs by broth microdilution method.
Assay [4] deals with Escherichia coli. As to the kind of experiment: Antibacterial activity against Escherichia coli assessed as growth inhibition measured at 50 ug/ml after 24 hrs by broth microdilution method.
In assay [5] the test system is Escherichia coli. Description: Antibacterial activity against Escherichia coli assessed as growth inhibition measured after 24 hrs by broth microdilution method. In a few lines:
(§1)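 Broth microdilution per NCCLS. Bacteria were grown in Luria broth to exponential phase. Compounds were dissolved in DMSO (stock 5120 μg/ml), diluted in test medium and tested at two-fold dilutions from 1 to 128 μg/ml. MIC50 is the lowest concentration reducing OD to half that of the untreated control.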

Assay [6] has as its system Stenotrophomonas maltophilia. Description: Antibacterial activity against Stenotrophomonas maltophilia assessed as growth inhibition measured at 50 ug/ml after 24 hrs by broth microdilution method.
Assay [7] deals with Stenotrophomonas maltophilia. As to the kind of experiment: Antibacterial activity against Stenotrophomonas maltophilia assessed as growth inhibition measured after 24 hrs by broth microdilution method. In outline: as §1
Assay [8] has as its system Pseudomonas aeruginosa. As to the kind of experiment: Antibacterial activity against Pseudomonas aeruginosa assessed as growth inhibition measured after 24 hrs by broth microdilution method. In a few lines: as §1
Assay [9] deals with Acinetobacter baumannii. Description: Antibacterial activity against Acinetobacter baumannii assessed as growth inhibition measured after 24 hrs by broth microdilution method. In a few lines: as §1
Assay [10] deals with Staphylococcus aureus. Description: Antibacterial activity against Staphylococcus aureus assessed as growth inhibition measured after 24 hrs by broth microdilution method. In a few lines: as §1

Among the data in ChEMBL document CHEMBL2311458, “A facile synthesis, antibacterial activity of pulvinone and its derivatives” (2013) are inhibition and MIC50 values, retold here.

One may read the inhibition as the share of the control response that was lost under treatment. One may read the MIC50 as an inhibitory concentration at the 50% level, which refers to growth in some studies and to a panel of isolates in others.

Each structure is given as a SMILES string. In brackets after ≈: the same amount, converted by molar mass. Activity calls are given as the source filed them. No cut-off for these calls is given here.

As for `COC1=C(c2ccc(Cl)cc2)C(=O)OC1C(O)c1ccc(N2CCOCC2)c(F)c1` (centres undefined), the inhibition at 50 µg/mL came to 31.7% with Pseudomonas aeruginosa [1], 22.1% in the assay on Acinetobacter baumannii [3] and 61.8% in the assay on Escherichia coli [4]. Moreover, the inhibition entry in the assay on Staphylococcus aureus [2] was “inactive”. The MIC50 in the assay with Escherichia coli [5] came out at 30.3 µg/mL (≈ 69.7 µM).
On the same counts, the results for `COC1=C(c2ccccc2)C(=O)O/C1=C\c1ccc(N2CCOCC2)c(F)c1` are 17.6%, 10%, 45.4%, “inactive” and more than 50 µg/mL.
Consider `COC1=C(c2ccccc2)C(=O)OC1C(O)c1ccccc1` (centres undefined), for which the inhibition at 50 µg/mL was 53.2% in the assay on Pseudomonas aeruginosa [1], 25.9% in the assay with Acinetobacter baumannii [3], 61.7% in the assay on Escherichia coli [4] and 18% in assay [6]. The inhibition entry in the assay on Staphylococcus aureus [2] is “inactive”. The MIC50 in the assay on Escherichia coli [5] was found to be 5.86 µg/mL (≈ 19.8 µM).
On to `COC1=C(c2ccc(C)cc2)C(=O)OC1C(O)c1ccc(N2CCOCC2)c(F)c1` (centres undefined), for which the inhibition at 50 µg/mL in the assay on Pseudomonas aeruginosa [1] turned out to be 31.8%; with Acinetobacter baumannii [3], 4.9%; in the assay with Escherichia coli [4] it was 58.3%; in assay [6], 1.1%. The inhibition result in the assay with Staphylococcus aureus [2] is “inactive”. For the same compound, the MIC50 in the assay on Escherichia coli [5] stood at 3.67 µg/mL (≈ 8.88 µM).
As for `COC1=C(c2ccc(F)cc2)C(=O)O/C1=C\c1ccc(N2CCOCC2)c(F)c1`, the inhibition at 50 µg/mL amounted to 23.4% with Pseudomonas aeruginosa [1], 20.1% in the assay with Acinetobacter baumannii [3], 37.6% in the assay with Escherichia coli [4] and 59.4% in assay [6]. Besides, in the assay with Staphylococcus aureus [2], the inhibition entry was “inactive”. Besides, the MIC50 is 20.6 µg/mL (≈ 51.7 µM) in assay [7] and more than 50 µg/mL in the assay on Escherichia coli [5].
Consider `COC1=C(c2ccc(Br)cc2)C(=O)OC1C(O)c1ccc(N2CCOCC2)c(F)c1` (centres undefined), for which the inhibition at 50 µg/mL with Pseudomonas aeruginosa [1] was found to be 35.6%; with Acinetobacter baumannii [3] it was 32.9%; in the assay with Escherichia coli [4] it was 45.5%. Further, in the assay on Staphylococcus aureus [2], the inhibition entry is “inactive”. The MIC50 in [7] stood at 11.8 µg/mL (≈ 24.8 µM); with Escherichia coli [5] it was 1.01 µg/mL (≈ 2.11 µM).
Consider `O=C1O/C(=C\c2ccc(N3CCOCC3)c(F)c2)C(O)=C1c1ccc(F)cc1`, for which the inhibition at 50 µg/mL amounted to 23.2% in the assay with Pseudomonas aeruginosa [1], 15.6% in the assay with Acinetobacter baumannii [3], 56.8% in the assay with Escherichia coli [4] and 27.8% in assay [6]. For the same compound, in the assay on Staphylococcus aureus [2], the inhibition entry was “inactive”. In addition, the MIC50 in the assay with Escherichia coli [5] was found to be 15.6 µg/mL (≈ 40.5 µM).
Consider `O=C1O/C(=C\c2ccccc2)C(O)=C1c1ccccc1` [PULVINONE], for which the MIC50 was more than 50 µg/mL in the assay with Pseudomonas aeruginosa [8], 12.8 µg/mL (≈ 48.4 µM) in [7], more than 50 µg/mL in the assay with Acinetobacter baumannii [9] and 1.38 µg/mL (≈ 5.22 µM) in the assay with Escherichia coli [5]. Besides, the inhibition at 50 µg/mL in the assay with Staphylococcus aureus [2] stood at 59.2%.
On to `COC1=C(c2ccccc2)C(=O)OC1C(O)c1ccc(N2CCOCC2)c(F)c1` (centres undefined), for which the inhibition at 50 µg/mL in the assay with Pseudomonas aeruginosa [1] stood at 34.8%; with Acinetobacter baumannii [3], 29.2%; with Escherichia coli [4], 52.4%; in assay [6], 17.1%. For the same compound, the inhibition result with Staphylococcus aureus [2] was “inactive”. For the same compound, the MIC50 in the assay on Escherichia coli [5] is 36.5 µg/mL (≈ 91.3 µM).
`COC1=C(c2ccc(Cl)cc2)C(=O)O/C1=C\c1ccc(N2CCOCC2)c(F)c1`: the inhibition at 50 µg/mL was 45.3% with Pseudomonas aeruginosa [1] and 70.7% with Escherichia coli [4]. Also, the inhibition entry in the assay on Staphylococcus aureus [2] is “inactive”. In the assay on Escherichia coli [5], the MIC50 stood at 7.4 µg/mL (≈ 17.8 µM).
As to `C[C@H]1COc2c(N3CCN(C)CC3)c(F)cc3c(=O)c(C(=O)O)cn1c23.C[C@H]1COc2c(N3CCN(C)CC3)c(F)cc3c(=O)c(C(=O)O)cn1c23.O` [LEVOFLOXACIN], the MIC50 (in the assay with Staphylococcus aureus [10]; in the assay on Pseudomonas aeruginosa [8]; in [7]; in the assay on Acinetobacter baumannii [9]; in the assay on Escherichia coli [5]) was less than 0.25 µg/mL each time.
In the case of `COC1=C(c2ccccc2)C(=O)O/C1=C\c1ccccc1`, the inhibition at 50 µg/mL in the assay on Pseudomonas aeruginosa [1] amounted to 45.4%; with Acinetobacter baumannii [3], 18.2%; in the assay on Escherichia coli [4], 60.2%; in assay [6] it was 19.7%. Moreover, the inhibition result with Staphylococcus aureus [2] is “inactive”. Also, in the assay on Escherichia coli [5], the MIC50 was 3.91 µg/mL (≈ 14 µM).
In the case of `COC1=C(c2cccc(F)c2)C(=O)OC1C(O)c1ccc(N2CCOCC2)c(F)c1` (centres undefined), the inhibition at 50 µg/mL came out at 38.2% in the assay with Pseudomonas aeruginosa [1], 30.9% with Acinetobacter baumannii [3], 72% in the assay on Escherichia coli [4] and 41.5% in assay [6]. Moreover, in the assay on Staphylococcus aureus [2], the inhibition result was “inactive”. In addition, the MIC50 in the assay on Escherichia coli [5] came out at 4.09 µg/mL (≈ 9.8 µM).
For the compound `COC1=C(c2ccc(F)cc2)C(=O)OC1C(O)c1ccc(N2CCOCC2)c(F)c1` (centres undefined), the inhibition at 50 µg/mL in the assay with Pseudomonas aeruginosa [1] was 35.2%; in the assay with Acinetobacter baumannii [3], 22.8%; in the assay on Escherichia coli [4], 42%; in assay [6] it was 31.9%. The inhibition entry in the assay with Staphylococcus aureus [2] is “inactive”. The MIC50 in the assay on Escherichia coli [5] is more than 50 µg/mL.
